Measured values published in the array DNA melting data of Ke et al. (doi:10.1101/2024.01.08.574731).

Key:
[1] = folding enthalpy; higher = less favourable; fluorescence melt of hairpins on a sequencing array, two-state fit; conditions: sodium 0.088 M
Summary of the method: (§1)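 In 50 mM Na-HEPES pH 8.0 containing 25 mM NaCl, hairpins from the library on a sequenced MiSeq flow cell were imaged for Cy3 fluorescence at 2.5 °C steps up to 60 °C, with Cy3 and quencher oligos annealed. After normalisation to pre-quench Cy3 and to control constructs, two-state fits with bootstrapping gave melting temperature and folding enthalpy. Four replicates were combined by inverse-variance weighting, and fitted temperatures were shifted up by 9.35 °C to match UV melts.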

[2] = melting temperature; fluorescence melt of hairpins on a sequencing array, two-state fit, raised by 9.35 °C to match UV melts; conditions: sodium 0.088 M
Summary of the method: as §1

Sequence | folding enthalpy [1] | Tm [2]
GATCCGTTTTCGGATC ((((((....)))))) | -42.2 kcal/mol | 61.8 °C
GATCCTAAAAGGATC ((((((...)))))) | -36.3 kcal/mol | 54.3 °C
GATCCTAAGCAGGATC ((((((....)))))) | -29.9 kcal/mol | 52.9 °C
GATCCTACCGAGGATC ((((((....)))))) | -39.2 kcal/mol | 51.2 °C
GATCCTACTTAGGATC ((((((....)))))) | -37.3 kcal/mol | 53.2 °C
GATCCTAGCGAGGATC ((((((....)))))) | -32.9 kcal/mol | 52.8 °C
GATCCTAGGAGGATC ((((((...)))))) | -35.3 kcal/mol | 54.1 °C
GATCCTAGTCAGGATC ((((((....)))))) | -45.9 kcal/mol | 51.6 °C
GATCCTATAAAGGATC ((((((....)))))) | -38.6 kcal/mol | 51.8 °C
GATCCTATAGAGGATC ((((((....)))))) | -28.9 kcal/mol | 50.4 °C
GATCCTATTGAGGATC ((((((....)))))) | -40.9 kcal/mol | 51.4 °C
GATCCTCAAGAGGATC ((((((....)))))) | -38 kcal/mol | 53.4 °C
GATCCTCCGCAGGATC ((((((....)))))) | -14.5 kcal/mol | 44.6 °C
GATCCTCCTCAGGATC ((((((....)))))) | -45.2 kcal/mol | 50.2 °C
GATCCTCCTGAGGATC ((((((....)))))) | -41.2 kcal/mol | 57.2 °C
GATCCTCGACAGGATC ((((((....)))))) | -35.6 kcal/mol | 48.5 °C
GATCCTCGCAGGATC ((((((...)))))) | -33.8 kcal/mol | 55.5 °C
GATCCTCGGAAGGATC ((((((....)))))) | -34.4 kcal/mol | 50.2 °C
GATCCTCGGCAGGATC ((((((....)))))) | -29.4 kcal/mol | 49.7 °C
GATCCTCGGGAGGATC ((((((....)))))) | -37.7 kcal/mol | 56.1 °C
GATCCTCGTTAGGATC ((((((....)))))) | -39.1 kcal/mol | 51.7 °C
GATCCTCTAAGGATC ((((((...)))))) | -33.3 kcal/mol | 54.3 °C
GATCCTCTGGAGGATC ((((((....)))))) | -39.5 kcal/mol | 58.3 °C
GATCCTCTTAAGGATC ((((((....)))))) | -42.5 kcal/mol | 52.9 °C

Sequence | folding enthalpy [1] | Tm [2]
GATCCTGACAGGATC ((((((...)))))) | -38.9 kcal/mol | 55.7 °C
GATCCTGACTAGGATC ((((((....)))))) | -43.3 kcal/mol | 56.7 °C
GATCCTGAGAAGGATC ((((((....)))))) | -40.2 kcal/mol | 57.6 °C
GATCCTGATCAGGATC ((((((....)))))) | -39.8 kcal/mol | 56.1 °C
GATCCTGCCAAGGATC ((((((....)))))) | -38.6 kcal/mol | 65.6 °C
GATCCTGCCAGGATC ((((((...)))))) | -34.7 kcal/mol | 56.6 °C
GATCCTGCTAAGGATC ((((((....)))))) | -46.2 kcal/mol | 63.2 °C
GATCCTGGAAACAGAATC (((.(((....))).))) | -16.8 kcal/mol | 30.1 °C
GATCCTGGAAACAGGACC (.(((((....))))).) | -14.4 kcal/mol | 40.1 °C
GATCCTGGGCAGGATC ((((((....)))))) | -35.7 kcal/mol | 54.2 °C
GATCCTGGGTAGGATC ((((((....)))))) | -33.4 kcal/mol | 51.3 °C
GATCCTGGTAGGATC ((((((...)))))) | -32.6 kcal/mol | 54.6 °C
GATCCTGGTGAGGATC ((((((....)))))) | -42.1 kcal/mol | 52.5 °C
GATCCTGTACAGGATC ((((((....)))))) | -40.7 kcal/mol | 60.2 °C
GATCCTGTGAAGGATC ((((((....)))))) | -35.4 kcal/mol | 58.4 °C
GATCCTGTTAGGATC ((((((...)))))) | -38.1 kcal/mol | 55.4 °C
GATCCTGTTTAGGATC ((((((....)))))) | -44.3 kcal/mol | 52.6 °C
GATCCTTAAGAGGATC ((((((....)))))) | -38.1 kcal/mol | 50.9 °C
GATCCTTACCAGGATC ((((((....)))))) | -33.6 kcal/mol | 52.1 °C
GATCCTTAGAAGGATC ((((((....)))))) | -33.8 kcal/mol | 50.2 °C
GATCCTTAGTAGGATC ((((((....)))))) | -35.8 kcal/mol | 50.3 °C
GATCCTTATTAGGATC ((((((....)))))) | -37.8 kcal/mol | 51.7 °C
GATCCTTCAGAGGATC ((((((....)))))) | -48.2 kcal/mol | 51.6 °C
GATCCTTCCAAGGATC ((((((....)))))) | -47 kcal/mol | 55.3 °C

Sequence | folding enthalpy [1] | Tm [2]
GATCCTTCTTAGGATC ((((((....)))))) | -41.8 kcal/mol | 52.8 °C
GATCCTTGAAAGGATC ((((((....)))))) | -42.3 kcal/mol | 51.9 °C
GATCCTTTAGAGGATC ((((((....)))))) | -43.7 kcal/mol | 52.2 °C
GATCGAAAAATCGATC ((((((....)))))) | -25.5 kcal/mol | 43.9 °C
GATCGAAACGTCGATC ((((((....)))))) | -41.4 kcal/mol | 50.3 °C
GATCGAAAGGTCGATC ((((((....)))))) | -28.7 kcal/mol | 47.7 °C
GATCGAAATCTCGATC ((((((....)))))) | -32.7 kcal/mol | 48.7 °C
GATCGAAATGTCGATC ((((((....)))))) | -36.8 kcal/mol | 48.7 °C
GATCGAACGATCGATC ((((((....)))))) | -18.9 kcal/mol | 52.8 °C
GATCGAACGGTCGATC ((((((....)))))) | -51.2 kcal/mol | 51.1 °C
GATCGAACTTTCGATC ((((((....)))))) | -35.6 kcal/mol | 53.4 °C
GATCGAAGACTCGATC ((((((....)))))) | -30.3 kcal/mol | 48.5 °C
GATCGAAGATTCGATC ((((((....)))))) | -35.5 kcal/mol | 51.4 °C
GATCGAAGCCTCGATC ((((((....)))))) | -33 kcal/mol | 50.9 °C
GATCGAAGTCTCGATC ((((((....)))))) | -35.1 kcal/mol | 49.2 °C
GATCGAAGTTCGATC ((((((...)))))) | -38.4 kcal/mol | 50.3 °C
GATCGAAGTTTCGATC ((((((....)))))) | -44.8 kcal/mol | 53.5 °C
GATCGAATTTTCGATC ((((((....)))))) | -36.1 kcal/mol | 55.1 °C
GATCGACACGTCGATC ((((((....)))))) | -33.7 kcal/mol | 59.7 °C
GATCGACAGATCGATC ((((((....)))))) | -16.1 kcal/mol | 54.8 °C
GATCGACATATCGATC ((((((....)))))) | -43.4 kcal/mol | 51.7 °C
GATCGACATCTCGATC ((((((....)))))) | -36 kcal/mol | 50.3 °C
GATCGACCGATCGATC ((((((....)))))) | -25.4 kcal/mol | 51.6 °C
GATCGACCGTCGATC ((((((...)))))) | -36 kcal/mol | 49 °C

Sequence | folding enthalpy [1] | Tm [2]
GATCGACCTCTCGATC ((((((....)))))) | -35.8 kcal/mol | 50 °C
GATCGACGCTCGATC ((((((...)))))) | -41.3 kcal/mol | 49.6 °C
GATCGACGTTTCGATC ((((((....)))))) | -42.5 kcal/mol | 50.9 °C
GATCGACTGTTCGATC ((((((....)))))) | -40.5 kcal/mol | 50.6 °C
GATCGAGACTTCGATC ((((((....)))))) | -43.3 kcal/mol | 57.2 °C
GATCGAGAGATCGATC ((((((....)))))) | -25.6 kcal/mol | 54.7 °C
GATCGAGAGCTCGATC ((((((....)))))) | -36.5 kcal/mol | 51.8 °C
GATCGAGAGGTCGATC ((((((....)))))) | -19 kcal/mol | 50.1 °C
GATCGAGATGTCGATC ((((((....)))))) | -37 kcal/mol | 52.5 °C
GATCGAGCCCTCGATC ((((((....)))))) | -42.1 kcal/mol | 56.4 °C
GATCGAGCGTCGATC ((((((...)))))) | -31.7 kcal/mol | 51 °C
GATCGAGGAAACCCGATC (((((.(....).))))) | -33.1 kcal/mol | 47.8 °C
GATCGAGGACTCGATC ((((((....)))))) | -38.4 kcal/mol | 60.1 °C
GATCGAGGATCGATC ((((((...)))))) | -35.4 kcal/mol | 59.6 °C
GATCGAGGCCTCGATC ((((((....)))))) | -49.1 kcal/mol | 62.2 °C
GATCGAGGCTTCGATC ((((((....)))))) | -41.8 kcal/mol | 57.9 °C
GATCGAGTATCGATC ((((((...)))))) | -40.9 kcal/mol | 59.6 °C
GATCGAGTCATCGATC ((((((....)))))) | -35.4 kcal/mol | 60.7 °C
GATCGAGTCGTCGATC ((((((....)))))) | -35.6 kcal/mol | 54.9 °C
GATCGAGTGCTCGATC ((((((....)))))) | -58.9 kcal/mol | 53.8 °C
GATCGATAAATCGATC ((((((....)))))) | -39.9 kcal/mol | 52.3 °C
GATCGATAGCTCGATC ((((((....)))))) | -41.9 kcal/mol | 49.6 °C
GATCGATATCTCGATC ((((((....)))))) | -36 kcal/mol | 51 °C
GATCGATCACTCGATC ((((((....)))))) | -41.5 kcal/mol | 51.2 °C
